These results are taken from ChEMBL document CHEMBL5335771, “Thioxanthenone-based derivatives as multitarget therapeutic leads for Alzheimer's disease” (Eur J Med Chem, 2023).

For one series, the target named is Acetylcholinesterase (Electrophorus electricus, UniProt O42275). Briefly: Inhibition of electric eel AChE using acetylthiocholine iodide as substrate preincubated for 20 mins followed by substrate addition by DTNB reagent based Ellman's method.
Series [1] can be described thus: Cytotoxicity against mouse brain Primary embryonic cortical cell assessed as cell death at 2.5 uM incubated for 2 hrs by propidium iodide dye based spectrofluorometric analysis relative to control. The format is toxicity. The gist of the method: (§1)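 Primary cortical cultures from E16.5 mouse embryo brains, trypsinized, plated on poly-D-lysine, grown in Neurobasal with glutamine, glucose, 5% horse serum and B27; compounds added at 4 DIV. Propidium iodide 30 μM; baseline F1 read 1 h after PI; ex 530/em 645 nm. Fmax after digitonin permeabilization. % death = 100×(Fn−F1)/(Fmax−F1); mean of three independent experiments.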

Series [2] is described as follows: Cytotoxicity against mouse brain Primary embryonic cortical cell assessed as cell death at 2.5 uM incubated for 6 hrs by propidium iodide dye based spectrofluorometric analysis relative to control. The format is toxicity. The gist of the method: as §1
Series [3] in a line: Cytotoxicity against mouse brain Primary embryonic cortical cell assessed as cell death at 2.5 uM incubated for 24 hrs by propidium iodide dye based spectrofluorometric analysis relative to control. The format is toxicity. The gist of the method: as §1
A short description of series [4]: Cytotoxicity against mouse brain Primary embryonic cortical cell assessed as cell death at 5 uM incubated for 1 hr by propidium iodide dye based spectrofluorometric analysis relative to control. The format is toxicity. The gist of the method:
as §1

Series [5] is described as follows: Cytotoxicity against mouse brain Primary embryonic cortical cell assessed as cell death at 5 uM incubated for 4 hrs by propidium iodide dye based spectrofluorometric analysis relative to control. The format is toxicity. The gist of the method:
as §1

The nature of series [6]: Cytotoxicity against mouse brain Primary embryonic cortical cell assessed as cell death at 5 uM incubated for 72 hrs by propidium iodide dye based spectrofluorometric analysis relative to control. The format is toxicity. The gist of the method: as §1
Series [7] in a line: Cytotoxicity against mouse brain Primary embryonic cortical cell assessed as cell death at 10 uM incubated for 3 hrs by propidium iodide dye based spectrofluorometric analysis relative to control. The format is toxicity. The gist of the method:
as §1

The nature of series [8]: Cytotoxicity against mouse brain Primary embryonic cortical cell assessed as cell death at 10 uM incubated for 24 hrs by propidium iodide dye based spectrofluorometric analysis relative to control. It is filed as toxicity. The gist of the method:
as §1

Series [9] is described as follows: Cytotoxicity against mouse brain Primary embryonic cortical cell assessed as cell death at 30 uM incubated for 3 hrs by propidium iodide dye based spectrofluorometric analysis relative to control. It is filed as toxicity. The gist of the method: as §1
In the next series the test system is SH-SY5Y. Nature of the series: Neuroprotective activity against okadaic acid-induced cytotoxicity in human SH-SY5Y cells assessed as increase in cell viability at 0.1 to 10 uM incubated for 24 hrs by MTT assay. It is filed as functional, cell-based. The following applies: dose 0.1-10 µM. The gist of the method:
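SH-SY5Y cells grown in DMEM with 10% FBS and plated at 4.5×10^4 cells/well. Incubated 24 h at 37 °C, 5% CO2 with compound (0.1–50 μM) plus okadaic acid 100 nM. Viability by MTT, expressed as % of untreated cells; estradiol and PD38 as positive controls. Mean ± SD of three independent experiments; ANOVA with Dunnett's test.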

Series [10] can be described thus: Cytotoxicity against rat Primary cerebellar granule neuron assessed as cell viability at 10 uM relative to control. The format is toxicity, cell-based, Cerebellar granule neurone. The conditions noted are these: primary cerebellar granule neurons, read-out: Activity.

The source made the active and inactive calls. The rule behind the calls is not given here.

Chain of Acetylcholinesterase (O42275 whole entry): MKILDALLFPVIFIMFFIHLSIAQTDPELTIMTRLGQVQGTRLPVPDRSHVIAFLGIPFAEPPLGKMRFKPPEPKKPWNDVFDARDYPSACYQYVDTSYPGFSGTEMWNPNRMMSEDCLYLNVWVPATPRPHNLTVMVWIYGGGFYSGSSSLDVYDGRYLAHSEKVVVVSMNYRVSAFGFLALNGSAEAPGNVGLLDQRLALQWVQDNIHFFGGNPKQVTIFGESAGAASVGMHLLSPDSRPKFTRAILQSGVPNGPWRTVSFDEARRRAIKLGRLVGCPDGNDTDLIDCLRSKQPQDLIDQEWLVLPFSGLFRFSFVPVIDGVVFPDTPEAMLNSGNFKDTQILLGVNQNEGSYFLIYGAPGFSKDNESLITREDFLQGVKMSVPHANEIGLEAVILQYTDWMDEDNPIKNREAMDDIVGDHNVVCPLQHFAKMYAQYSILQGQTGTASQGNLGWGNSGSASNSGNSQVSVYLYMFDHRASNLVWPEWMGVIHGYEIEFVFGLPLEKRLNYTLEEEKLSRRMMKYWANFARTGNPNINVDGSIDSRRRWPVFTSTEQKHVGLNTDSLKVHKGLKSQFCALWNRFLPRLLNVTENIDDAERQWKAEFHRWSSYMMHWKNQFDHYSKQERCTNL

Take `COc1ccc2sc3c(C)ccc(NCCC4CCN(C)CC4)c3c(=O)c2c1`: on Acetylcholinesterase, the IC50 turned out to be 4.4 µM. In addition, the Activity turned out to be 3.8% in series [1]; 29.9% in [2]; 76.2% in [3]; 1.6% in [4]; 25.8% in [5]; 85.7% in [6]. Moreover, the Activity came to 48.9% in series [7], 88.5% in series [8] and 54.7% in series [9]. Besides, the outcome in the series on SH-SY5Y was Active. Also, in series [10], the viability at 10 µM came out at 30%.

A word on the IC50: it is the midpoint of a concentration-inhibition curve. A higher IC50 goes with a need for much substance.
